“And” between values parts separate entries of the source, which are not always exact repeats. Equal entries are not always repeated.
Tested on: Fibroblast
Assay: Multiplex assay against human fibroblast
Format: toxicity, cell-based
Details: number of replicates 2
Procedure, shortened: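 Live cells were stained at seeding with Hoechst33342, BioTracker Green Microtubule Cytoskeleton Dye, MitoTracker Red and Annexin V Alexa Fluor 680, then imaged on a CQ1 microscope at 37°C and 5% CO2 after compound addition. CellPathfinder machine-learning gating split cells into Hoechst high-intensity objects or normal cells. Normal cells were split into healthy, pyknosed or fragmented nuclei, and pyknosed cells into mitotic or apoptotic. Tubulin, mitochondrial-mass and membrane-permeability phenotypes are per cents of healthy-nucleus cells.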

[1] = 12 h, 1 µM, compound concentration 1 uM
[2] = 12 h, 10 µM, compound concentration 10 uM
[3] = 24 h, 1 µM, compound concentration 1 uM
[4] = 24 h, 10 µM, compound concentration 10 uM
[5] = 48 h, 1 µM, compound concentration 1 uM
[6] = 48 h, 10 µM, compound concentration 10 uM

## CS(=O)(=O)c1ccc(C(=O)Nc2cc(F)cc(COc3cc(F)c(Br)cc3CN3CC[C@H](O)C3)c2)c(Cl)c1.O=CO
[1]
  Population Apoptotic (%): 46% and 47%
  Population Fragmented Nuclei (%): 17%
  Population Healthy Nuclei (%): 64% and 60%
  Population Hoechst High Intensity Objects (%): 0%
  Population Normal (%): 99%
  Population Pyknosed Nuclei (%): 18% and 26%
  Total Cell Count: 269 and 200
[2]
  Population Apoptotic (%): 67% and 54%
  Population Fragmented Nuclei (%): 20% and 17%
  Population Hoechst High Intensity Objects (%): 0%
  Population Normal (%): 100%
  Population Pyknosed Nuclei (%): 49% and 35%
  Total Cell Count: 234
[3]
  Population Apoptotic (%): 56% and 57%
  Population Fragmented Nuclei (%): 20% and 17%
  Population Healthy Nuclei (%): 65% and 63%
  Population Hoechst High Intensity Objects (%): 0%
  Population Normal (%): 100%
  Population Pyknosed Nuclei (%): 19%
  Total Cell Count: 284 and 204
[4]
  Population Apoptotic (%): 88% and 75%
  Population Fragmented Nuclei (%): 11%
  Population Healthy Nuclei (%): 42% and 51%
  Population Hoechst High Intensity Objects (%): 0%
  Population Normal (%): 99% and 100%
  Population Pyknosed Nuclei (%): 44% and 36%
  Total Cell Count: 134 and 230
[5]
  Population Apoptotic (%): 74% and 71%
  Population Fragmented Nuclei (%): 25%
  Population Healthy Nuclei (%): 66% and 65%
  Population Hoechst High Intensity Objects (%): 0%
  Population Normal (%): 100%
  Population Pyknosed Nuclei (%): 8%
  Total Cell Count: 319 and 223
[6]
  Population Apoptotic (%): 93% and 90%
  Population Fragmented Nuclei (%): 18% and 10%
  Population Healthy Nuclei (%): 22% and 39%
  Population Hoechst High Intensity Objects (%): 0%
  Population Normal (%): 100% and 98%
  Population Pyknosed Nuclei (%): 58% and 50%
  Total Cell Count: 102 and 177

## NC(=O)c1ccc(-c2nc(-c3ccc4c(c3)OCCO4)c(-c3ccccn3)[nH]2)cc1
[1]
  Population Apoptotic (%): 31% and 28%
  Population Fragmented Nuclei (%): 5%
  Population Healthy Nuclei (%): 81% and 72%
  Population Hoechst High Intensity Objects (%): 0%
  Population Membrane Permeable-Phenotype (%): 8% and 4%
  Population Mitochondria Different-Phenotype (%): 0% and 2%
  Population Mitotic Cells (%): 68% and 71%
  Population Normal (%): 100%
  Population Pyknosed Nuclei (%): 13% and 22%
  Population Tubulin-Different-Phenotype (%): 15% and 6%
  Total Cell Count: 265 and 208
[2]
  Population Apoptotic (%): 26% and 17%
  Population Fragmented Nuclei (%): 10% and 18%
  Population Healthy Nuclei (%): 57% and 67%
  Population Hoechst High Intensity Objects (%): 0%
  Population Membrane Permeable-Phenotype (%): 1% and 3%
  Population Mitochondria Different-Phenotype (%): 0% and 1%
  Population Mitotic Cells (%): 73% and 82%
  Population Normal (%): 100%
  Population Pyknosed Nuclei (%): 32% and 13%
  Total Cell Count: 187 and 209
[3]
  Population Apoptotic (%): 50% and 53%
  Population Fragmented Nuclei (%): 9% and 11%
  Population Healthy Nuclei (%): 83% and 67%
  Population Hoechst High Intensity Objects (%): 0%
  Population Membrane Permeable-Phenotype (%): 4% and 2%
  Population Mitochondria Different-Phenotype (%): 0%
  Population Mitotic Cells (%): 50% and 46%
  Population Normal (%): 100% and 99%
  Population Tubulin-Different-Phenotype (%): 12% and 5%
  Total Cell Count: 287 and 229
[4]
  Population Apoptotic (%): 37% and 14%
  Population Fragmented Nuclei (%): 12% and 24%
  Population Healthy Nuclei (%): 70% and 69%
  Population Hoechst High Intensity Objects (%): 0%
  Population Membrane Permeable-Phenotype (%): 2%
  Population Mitochondria Different-Phenotype (%): 1%
  Population Mitotic Cells (%): 62% and 85%
  Population Normal (%): 99% and 100%
  Population Pyknosed Nuclei (%): 16% and 6%
  Population Tubulin-Different-Phenotype (%): 10% and 5%
  Total Cell Count: 209 and 225
[5]
  Population Apoptotic (%): 56% and 77%
  Population Fragmented Nuclei (%): 12% and 14%
  Population Healthy Nuclei (%): 82% and 73%
  Population Hoechst High Intensity Objects (%): 0%
  Population Membrane Permeable-Phenotype (%): 4%
  Population Mitochondria Different-Phenotype (%): 0%
  Population Mitotic Cells (%): 43% and 22%
  Population Normal (%): 100% and 99%
  Population Pyknosed Nuclei (%): 5% and 12%
  Population Tubulin-Different-Phenotype (%): 5% and 4%
  Total Cell Count: 309 and 221
[6]
  Population Apoptotic (%): 33% and 40%
  Population Fragmented Nuclei (%): 16% and 24%
  Population Healthy Nuclei (%): 76% and 73%
  Population Hoechst High Intensity Objects (%): 0%
  Population Membrane Permeable-Phenotype (%): 0% and 2%
  Population Mitochondria Different-Phenotype (%): 0% and 1%
  Population Mitotic Cells (%): 66% and 60%
  Population Normal (%): 100%
  Population Pyknosed Nuclei (%): 6% and 2%
  Population Tubulin-Different-Phenotype (%): 11% and 7%
  Total Cell Count: 216 and 234
